Data from publication PMC9293711 (Acta Pharmaceutica Sinica. B, 2022).
Like-named read-outs stand apart in the source and are kept apart here.

How the values were obtained:
[1] = target: T1, P-gp (Homo sapiens, UniProt P08183); assay: biochemical; conditions: Table 2, steady-state affinity model (1:1), reference FC SMALPs-MCF-7
[2] = target: T1, P-gp; conditions: for Rmax: analyte binding capacity from steady-state fit; for Kd: Table 2, steady-state affinity model (1:1), reference FC SMALPs-MCF-7
[3] = tested on: MCF-7/ADR cells; type: cell-based, human; conditions: after 24 h pre-incubation with non-toxic concentration of the compound
How it was run: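 Adr-resistant MCF-7/ADR cells were kept in RPMI 1640 with 10% FBS and 1000 ng/mL Adr. Cells were seeded at 5 × 10^3/well and pre-treated 24 h with the test compound at its highest non-toxic level (95% viability by 24 h CCK8 over 1.25–80 μmol/L). Adr (0–100 μmol/L) was then added for 24 h.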

[4] = target: T1, P-gp; conditions: SPR screening of 50 natural products, remarkable response values
[5] = target: T1, P-gp; assay: Rh123 bidirectional transport experiment in MDCK-MDR1 cell monolayer; type: cell-based; conditions: MDCK-MDR1 cells, pre-incubation with the compound
How it was run: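 MDCK cells transfected with MDR1 were grown in DMEM with 10% FBS, streptomycin and penicillin, then used as monolayers on Transwell plates. Rh123 served as the P-gp substrate. Apparent permeability was measured in both directions, apical→basolateral and basolateral→apical, with efflux rate (ER) derived from these, for treated versus control monolayers (mean ± SD, n = 3).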

T1 sequence (P08183 whole entry): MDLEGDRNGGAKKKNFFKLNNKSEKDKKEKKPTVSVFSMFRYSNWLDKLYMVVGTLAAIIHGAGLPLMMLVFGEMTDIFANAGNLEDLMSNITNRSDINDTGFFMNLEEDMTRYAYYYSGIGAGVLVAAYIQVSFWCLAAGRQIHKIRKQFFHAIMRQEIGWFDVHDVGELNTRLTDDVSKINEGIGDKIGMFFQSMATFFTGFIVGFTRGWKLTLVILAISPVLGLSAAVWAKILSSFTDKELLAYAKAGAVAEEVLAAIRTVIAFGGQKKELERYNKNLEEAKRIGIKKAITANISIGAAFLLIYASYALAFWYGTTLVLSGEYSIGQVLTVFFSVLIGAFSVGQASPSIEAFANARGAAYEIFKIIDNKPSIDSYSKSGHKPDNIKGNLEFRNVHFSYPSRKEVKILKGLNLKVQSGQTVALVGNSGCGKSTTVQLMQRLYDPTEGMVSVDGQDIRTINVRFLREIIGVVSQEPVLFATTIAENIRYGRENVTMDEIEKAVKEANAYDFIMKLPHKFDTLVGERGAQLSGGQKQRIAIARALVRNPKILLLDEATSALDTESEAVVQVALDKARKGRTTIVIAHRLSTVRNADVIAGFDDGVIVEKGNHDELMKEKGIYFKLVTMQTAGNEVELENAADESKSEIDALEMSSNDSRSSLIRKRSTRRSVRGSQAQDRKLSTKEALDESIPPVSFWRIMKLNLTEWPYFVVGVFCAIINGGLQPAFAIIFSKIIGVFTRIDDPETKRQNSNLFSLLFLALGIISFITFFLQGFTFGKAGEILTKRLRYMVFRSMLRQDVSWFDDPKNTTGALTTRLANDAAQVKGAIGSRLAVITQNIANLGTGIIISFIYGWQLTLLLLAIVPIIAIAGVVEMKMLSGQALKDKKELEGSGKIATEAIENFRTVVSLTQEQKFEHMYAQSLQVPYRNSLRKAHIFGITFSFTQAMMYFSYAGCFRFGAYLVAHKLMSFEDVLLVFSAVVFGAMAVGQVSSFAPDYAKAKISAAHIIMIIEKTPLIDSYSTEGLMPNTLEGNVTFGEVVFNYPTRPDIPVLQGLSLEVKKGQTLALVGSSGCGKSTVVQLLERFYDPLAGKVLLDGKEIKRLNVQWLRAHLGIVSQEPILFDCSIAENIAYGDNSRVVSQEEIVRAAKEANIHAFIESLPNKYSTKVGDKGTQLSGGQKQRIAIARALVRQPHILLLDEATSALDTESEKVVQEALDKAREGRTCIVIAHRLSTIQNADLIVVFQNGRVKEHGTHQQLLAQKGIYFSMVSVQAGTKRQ

SMILES	Kd [1] [µM]	Rmax [2] [RU]	Screening outcome: target compound binding to P-gp [4]	Kd [2] [µM]	Effect on ER of Rh123 / P-gp function (in words) [5]	Sensitivity of MCF-7/ADR cells to Adr [3]
COc1cc(/C=C/C(=O)CC(=O)/C=C/c2ccc(O)c(OC)c2)ccc1O [Curcumin]	152	270.2				could not improve the sensitivity
COc1ccc2cc1Oc1ccc(cc1)C[C@H]1c3cc(c(OC)cc3CCN1C)Oc1c(O)c(OC)cc3c1[C@H](C2)N(C)CC3 [Fangchinoline]	116	24.92	could bind to P-gp			significantly increased
COc1ccc(-c2oc3c(CC=C(C)C)c(O)cc(O)c3c(=O)c2O)cc1 [Icaritin]		13.86	could bind to P-gp	2.55		
C/C=C/C[C@@H](C)C(=O)[C@H]1C(=O)N[C@@H](C(C)C)C(=O)N(C)CC(=O)N(C)[C@@H](CC(C)C)C(=O)N[C@@H](C(C)C)C(=O)N(C)[C@@H](CC(C)C)C(=O)N[C@@H](C)C(=O)N[C@H](C)C(=O)N(C)[C@@H](CC(C)C)C(=O)N(C)[C@@H](CC(C)C)C(=O)N(C)[C@@H](C(C)C)C(=O)N1C [Valspodar, valspodar, reference compound]						significantly increased

Second part, led by results:

Kd [1] [µM]	Rmax [2] [RU]	Screening outcome: target compound binding to P-gp [4]	Kd [2] [µM]	Effect on ER of Rh123 / P-gp function (in words) [5]	SMILES	Sensitivity of MCF-7/ADR cells to Adr [3]
255	114				O=C(/C=C/c1ccc(O)cc1)c1ccc(O)cc1O [Isoliquiritigenin]	could not improve the sensitivity
51.7	47.21	could bind to P-gp			O=c1cc(-c2ccc(O)c(O)c2)oc2cc(O)cc(O)c12 [Luteolin]	
	89.01	could bind to P-gp	127	significantly reduce the ER of Rh123	COc1cccc(O)c1-c1cc(=O)c2c(O)c(OC)c(OC)c(OC)c2o1 [Neobaicalein]	significantly increased
	2.618	could bind to P-gp	7.17		C/C=C(/C)C(=O)O[C@H]1[C@@H](OC(C)=O)c2c(ccc3ccc(=O)oc23)OC1(C)C [Praeruptorin A]	
	3.498	could bind to P-gp	0.542	significantly reduce the ER of Rh123	C/C=C(/C)C(=O)O[C@H]1c2c(ccc3ccc(=O)oc23)OC(C)(C)[C@H]1OC(=O)/C(C)=C\C [Praeruptorin B]	significantly increased
221	11.24	could bind to P-gp			COc1ccc2cc1Oc1ccc(cc1)C[C@H]1c3cc(c(OC)cc3CCN1C)Oc1c(OC)c(OC)cc3c1[C@H](C2)N(C)CC3 [Tetrandrine]	significantly increased
